The source of these data is paper PMC10259527 (International Journal of Nanomedicine, 2023).

Data set [1] is described as follows: In vivo toxicity in the hepatic AE mouse model. Also noted: species or system C57BL/6J mice. As to conditions: oral 100 mg/kg once daily for 30 days; for Histopathology of liver parenchyma surrounding the metacestodes: H&E. Put shortly: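 Female C57BL/6J mice were infected by portal-vein protoscolex injection. At 3 months, after ultrasound-confirmed metacestode growth, mice (n = 8/group) got oral gavage at 100 mg/kg daily for 30 days, dosed with 0.5% CMC suspensions or CMC alone. Sham-operated uninfected mice got portal saline. Afterwards, retro-orbital blood was drawn under isoflurane. Plasma (2000 g, 15 min, 4°C; stored −20°C) was assayed for ALT/AST on an automatic biochemical analyzer.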

Data set [2] can be described thus: In vivo pharmacokinetic study. Also noted: species or system BALB/c mice. As to conditions: BALB/c, mouse, plasma. A digest of the protocol: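 BALB/c mice (5–6 weeks, 20 ± 2 g; n = 6 per time point, 3 male + 3 female) got one IV dose (5 mg/kg) or oral gavage (100 mg/kg). Free compound was given in 5% DMSO/10% solutol HS-15/85% (20% hydroxypropyl-β-cyclodextrin in saline). Tail-vein blood was taken at 0.08–48 h and plasma separated at 2000 g, 15 min. Concentrations were measured by LC–MS/MS; parameters came from non-compartmental analysis.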

The nature of another data set: Cytotoxicity assay. Format: cell-based. As to conditions: human, HepG2 cells. Put shortly:
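HepG2 cells were seeded at 5×10^3/well. Treatment ran 48 h at 37°C, 5% CO2: free compound at 10–50 μM, nanoparticle form at 10–100 μM. Controls got vehicle only (0.1% v/v DMSO or deionized water). Viability was read by CCK-8 and normalized to vehicle controls, mean ± SEM.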

Data set [3] in a line: Biodistribution by ex vivo fluorescence imaging of major organs. Format: in vivo, BALB/c nude mice. As to conditions: Cy5.5-labeled, single oral 25 mg/kg, mice. Put shortly:
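Female BALB/c nude mice, acclimated 1 week and fasted 12 h overnight with water, got one oral dose of 25 mg/kg (by parent mass). Cy5.5-labeled nanoparticles were given in PBS; Cy5.5-labeled free compound as an H2O/DMSO (40:1) suspension. Four mice per group were killed at 2, 4, 6, 8 and 24 h. Heart, liver, lungs, spleen and kidneys were PBS-washed and imaged ex vivo for fluorescence. Liver intensity was quantified (n = 4, mean ± SEM).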

In general, AUC(0-inf) refers to total exposure, with the tail of the curve extrapolated. Usually AUC(0-t) stands for exposure summed from dosing to a finite time, without extrapolation to infinity. Read a low AUC(0-t) as low exposure. One may read the Cmax as the maximum level reached in the sampled fluid or tissue. One may read the Tmax as the time from dosing to the highest level. The Vd is the apparent volume that relates the amount in the body to the concentration in plasma or blood. A high value points to extensive tissue distribution. A word on the clearance: it is the rate of elimination divided by the concentration. Lower therefore signals a low capacity for elimination. By half-life is commonly meant the time in which the quantity being followed falls by half. Read a high half-life as slow decline. The bioavailability is dose-corrected exposure relative to a reference, in per cent. Low values mean poor availability, high ones good availability. In general, CC50 refers to the concentration that lowers cell viability or growth by half. The low end stands for harm at low concentration, the high end for better tolerance by the cells.

On to `CCCSc1ccc2nc(NC(=O)OC)[nH]c2c1` [albendazole, reference compound], for which the “Histopathology of liver parenchyma surrounding the metacestodes” value in data set [1] was “inflammatory infiltrate, fibroplastic proliferation, and hepatocellular necrosis”.
In the case of `CCCNCC(O)Cn1c2ccc(Cl)cc2c2cc(Cl)ccc21` (centres unmarked) [Compound H1402, 1-(3,6-dichloro-9H-carbazol-9-yl)-3-(propylamino)propan-2-ol], in data set [2] (both, iv, 5 mg/kg), the AUC(0-inf) came out at 7.6 µM·h, the area under the curve AUC(0-t) was determined as 7.5 µM·h, the peak level (Cmax) was 2.6 µM and the Tmax came out at 0.083 h. In data set [2] (both, iv, 5 mg/kg), the Vd worked out at 19 L/kg, the clearance is 1.92 L/h/kg and the half-life is 7 h. In data set [2] (both, oral, 100 mg/kg), this compound came in with a bioavailability of 69.8%. In addition, in data set [2] (both, po, 100 mg/kg), the AUC(0-inf) came out at 128 µM·h, the AUC(0-t) worked out at 104 µM·h, the peak level (Cmax) was 4.4 µM and the Tmax turned out to be 6 h. In addition, the half-life in data set [2] (both, po, 100 mg/kg) was 17.5 h. For the same compound, the half-life in data set [2] (female, po, 100 mg/kg) is 24.6 h. The same compound showed a half-life in data set [2] (male, po, 100 mg/kg) of 10.4 h. It took 14.9 µM to reach half-maximal cytotoxicity in “Cytotoxicity assay” (CC50 at 48 h). In addition, the “Histopathology of liver parenchyma surrounding the metacestodes” value in data set [1] is “inflammatory infiltrate, fibroplastic proliferation, and hepatocellular necrosis”. Besides, in data set [1] (compared to shamed individuals), the “Liver transaminases (mean ALT and AST values)” value is listed as “various degrees of increase”. Also, the “Decrease of fluorescence intensity in the liver from 8 h to 24 h” value in data set [3] amounted to 49.9%.
